Consider ten molecules from PMC3358524 (Journal of Immunology (Baltimore, Md. : 1950), 2012).

As usually defined, the IC50 is the point on the concentration scale where inhibition reaches its midpoint. A lower IC50 goes with higher potency.

Peptide text beside a SMILES is read from it.

For test [1], the target named is HLA-A*1101 (Homo sapiens, UniProt P04439, A114D/D185E/E176A/F33Y/L180Q/S129P/T187R). As to the kind of experiment: Competitive peptide-binding assay, purified HLA-A*1101.
Test [2] addresses HLA-A*3001 (Homo sapiens, UniProt P04439, D140H/D185E/E176W/F33S/G80R/H175R/K168Q/R138E/R41S). Nature of the test: Competitive peptide-binding assay, purified HLA-A*3001. An outline of the steps:
(§1)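 HLA class I purified from EBV-transformed homozygous or single-allele-transfected 721.221/C1R lysates on W6/32 beads (some HLA-A pre-depleted of B/C on B1.23.2). 0.1–1 nM radiolabeled high-affinity probe, 1 µM to 1 nM MHC, protease inhibitors, 1 µM β2m; 2 days, room temp. Complexes captured on W6/32 plates, cpm counted. Competitor at six concentrations over 100,000-fold range, ≥3 experiments; IC50 = 50% probe inhibition.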

Test [3] addresses HLA-A*3301 (Homo sapiens, UniProt P04439, A270S/D185E/E176V/E277Q/E87N/F33T/G231S/H175R/I121M/I218V/I322F/K168Q/K210R/L300P/L318F/M331R/P217A/Q86R/Q94H/R138Q/T323A/T345S/T97I/V358M/Y195H). As to the kind of experiment: Competitive peptide-binding assay, purified HLA-A*3301. An outline of the steps:
as §1

In test [4] the target is HLA-A*0301 (Homo sapiens, UniProt P04439). As to the kind of experiment: Competitive peptide-binding assay, purified HLA-A*0301. The procedure, abridged: as §1
The target of test [5] is HLA-A*6801 (Homo sapiens, UniProt P04439, A269V/D185E/E176V/E277Q/E87N/F33Y/G231S/I121M/I166T/I218V/L180W/L300P/L318F/N151K/P208A/P217A/Q86R/R169H/T345S). Nature of the test: Competitive peptide-binding assay, purified HLA-A*6801. The procedure, abridged:
as §1

Test [6] has as its target HLA-A*3101 (Homo sapiens, UniProt P04439, A270S/D185E/E176V/E277Q/F33T/G231S/G80R/H175R/I121M/I218V/I322F/K168Q/L300P/L318F/M331R/P217A/Q94H/R138Q/T323A/T345S/T97I/V358M). As to the kind of experiment: Competitive peptide-binding assay, purified HLA-A*3101.
For test [7], the target named is HLA-A*6601 (Homo sapiens, UniProt P04439, A114D/A173T/A270S/D185E/E277Q/E87N/F33Y/G231S/I121R/I218V/K168Q/L180W/L300P/L318F/P208A/P217A/Q86R/R138Q/S129P/T187R/T323A/T345S/V358M). As to the kind of experiment: Competitive peptide-binding assay, purified HLA-A*6601. An outline of the steps: as §1
The target of test [8] is HLA-B*5401 (Homo sapiens, UniProt P01889, A329T/C349S/D138N/D201E/E176V/E187T/E204Q/E69G/I76V/K202T/L119W/R155S/R180L/S121T/S35A/S48A/V127L/V306I/V36M/Y140L). Nature of the test: Competitive peptide-binding assay, purified HLA-B*5401. The procedure, abridged: as §1
Test [9] addresses HLA-B*3503 (Homo sapiens, UniProt P01889, A329T/A93T/A95T/C349S/D201E/D98Y/E176V/E187L/E204Q/E69T/I218V/K202T/L119I/Q94N/R155S/R180L/S121R/S35A/S48A/T118I/V127L/V306I/V36M/Y140F/Y91F). Nature of the test: Competitive peptide-binding assay, purified HLA-B*3503. An outline of the steps: as §1
Test [10] deals with HLA-B*5301 (Homo sapiens, UniProt P01889, A329T/A93T/A95T/C349S/D201E/D98Y/E176V/E187L/E204Q/E69T/G107R/I218V/K202T/L105A/L119I/N104I/Q94N/R106L/R155S/R180L/S101N/S121R/S35A/S48A/T118I/V127L/V306I/V36M/Y140S/Y91F). Nature of the test: Competitive peptide-binding assay, purified HLA-B*5301. The procedure, abridged:
as §1

For test [11], the target named is HLA-B*3501 (Homo sapiens, UniProt P01889, A329T/A93T/A95T/C349S/D201E/D98Y/E176V/E187L/E204Q/E69T/I218V/K202T/L119I/Q94N/R155S/R180L/S121R/S35A/S48A/T118I/V127L/V306I/V36M/Y140S/Y91F). As to the kind of experiment: Competitive peptide-binding assay, purified HLA-B*3501. An outline of the steps:
as §1

Test [12] addresses HLA-B*0702 (Homo sapiens, UniProt P01889). Nature of the test: Competitive peptide-binding assay, purified HLA-B*0702. The procedure, abridged:
as §1

Test [13] has as its target HLA-B*4201 (Homo sapiens, UniProt P01889, D138N/E176V/E187T/K202T/R180D). As to the kind of experiment: Competitive peptide-binding assay, purified HLA-B*4201. An outline of the steps:
as §1

Test [14] has as its target HLA-B*5101 (Homo sapiens, UniProt P01889, A329T/A93T/A95T/C349S/D138N/D201E/D98Y/E187L/E204Q/E69T/G107R/I218V/K202T/L105A/L119W/N104I/Q94N/R106L/R155S/R180L/S101N/S121T/S35A/S48A/V306I/V36M/Y195H/Y91F). As to the kind of experiment: Competitive peptide-binding assay, purified HLA-B*5101. The procedure, abridged: as §1
Test [15] relates to T cells of recent-onset HLA-A*0201-positive patients. The conditions noted are these: recent-onset HLA-A*0201-positive type 1 diabetes patients; cited from earlier work.

For the molecule `CC[C@H](C)[C@H](NC(=O)[C@H](C)N)C(=O)N[C@@H](CC(N)=O)C(=O)N[C@@H](CO)C(=O)N[C@@H](CCC(=O)O)C(=O)N[C@@H](CCSC)C(=O)N[C@@H](Cc1ccccc1)C(=O)N[C@@H](CC(C)C)C(=O)N[C@@H](CC(C)C)C(=O)O` [Human IGRP 272–280] (H-AINSEMFLL-OH), the IC50 is 2.82 µM in [1]; 6.78 µM in test [2]; 12.8 µM in test [3]; 1260 nM in [4]; 14.2 µM in test [5]; 1.07 µM in test [6]. Further, the IC50 in test [7] turned out to be 36.7 µM.

Regarding `CC(C)C[C@H](NC(=O)[C@H](C)NC(=O)[C@H](CC(C)C)NC(=O)[C@@H]1CCCN1C(=O)[C@H](CCC(N)=O)NC(=O)[C@H](CC(C)C)NC(=O)[C@H](CO)NC(=O)CNC(=O)[C@H](C)NC(=O)CNC(=O)[C@@H]1CCCN1C(=O)CN)C(=O)O` [Human Ins C15-26] (H-GPGAGSLQPLAL-OH), the IC50 was above 50 µM in test [8]; above 50 µM in [9]; 15.5 µM in test [10]; above 50 µM in [11]; 462 nM in test [12]; 6.07 µM in [13]. This molecule registered an IC50 in [14] above 50 µM.

Consider `CC(C)C[C@H](NC(=O)[C@H](C)NC(=O)[C@H](CC(C)C)NC(=O)[C@@H]1CCCN1)C(=O)N[C@@H](CCC(=O)O)C(=O)NCC(=O)N[C@@H](CO)C(=O)N[C@@H](CC(C)C)C(=O)N[C@@H](CCC(N)=O)C(=O)N[C@@H](CCCCN)C(=O)O` [Human Ins C23-32] (H-PLALEGSLQK-OH), for which the IC50 in test [1] is 37.1 µM; in test [2], above 50 µM; in test [3], above 50 µM; in test [4], 20900 nM; in test [5] it was 41.5 µM; in test [6], 39.4 µM. This molecule also came in with an IC50 in [7] of 48.5 µM.

In the case of `CC(C)C[C@H](NC(=O)[C@H](C)NC(=O)[C@@H](N)CC(C)C)C(=O)N[C@@H](CCC(=O)O)C(=O)NCC(=O)N[C@@H](CO)C(=O)N[C@@H](CC(C)C)C(=O)N[C@@H](CCC(N)=O)C(=O)N[C@@H](CCCCN)C(=O)N[C@@H](CCCNC(=N)N)C(=O)O` [Human Ins C24-33] (H-LALEGSLQKR-OH), the IC50 in test [1] is 34.5 µM; in test [2] it was above 50 µM; in [3], 3.27 µM; in test [4] it was 17500 nM; in test [5] it was 0.066 µM; in test [6] it was 38.4 µM. The half-maximal inhibitory concentration (IC50) in test [7] was 0.515 µM.

For `CC[C@H](C)[C@H](NC(=O)[C@H](C)N)C(=O)N[C@@H](CC(N)=O)C(=O)N[C@@H](CO)C(=O)N[C@@H](CCC(=O)O)C(=O)N[C@@H](CCSC)C(=O)N[C@@H](Cc1ccccc1)C(=O)N[C@@H](CC(C)C)C(=O)N[C@@H](CCCNC(=N)N)C(=O)O` [Mouse IGRP 272–280] (H-AINSEMFLR-OH), the IC50 in test [1] stood at 0.209 µM; in test [2], 49.8 µM; in [3], 1.08 µM; in test [4] it was 428 nM; in test [5], 0.109 µM; in [6], 0.067 µM. The IC50 in test [7] was 4.55 µM.

Take `CC(C)C[C@H](NC(=O)[C@H](C)NC(=O)[C@H](CC(C)C)NC(=O)[C@@H](NC(=O)[C@H](CCC(N)=O)NC(=O)[C@H](CC(C)C)NC(=O)[C@H](CC(=O)O)NC(=O)CNC(=O)[C@@H]1CCCN1C(=O)[C@@H](N)CO)[C@@H](C)O)C(=O)O` [Mouse Ins1 C15-24] (H-SPGDLQTLAL-OH): the IC50 in [8] was above 50 µM; in test [9] it was 16.1 µM; in [10], 11 µM; in test [11], above 50 µM; in test [12], 4.4 nM; in test [13] it was 0.035 µM. This molecule registered an IC50 in test [14] above 50 µM.

`CC(C)C[C@H](NC(=O)[C@H](C)NC(=O)[C@H](CC(C)C)NC(=O)[C@@H](N)[C@@H](C)O)C(=O)N[C@@H](CCC(=O)O)C(=O)N[C@H](C(=O)N[C@@H](C)C(=O)N[C@@H](CCCNC(=N)N)C(=O)N[C@@H](CCC(N)=O)C(=O)N[C@@H](CCCCN)C(=O)O)C(C)C` [Mouse Ins1 C21-30] (H-TLALEVARQK-OH): the IC50 in [1] amounted to 3.33 µM; in test [2], 23.3 µM; in test [3] it was 25.5 µM; in [4], 605 nM; in [5], 13.4 µM; in test [6] it was 13 µM. The same molecule yielded an IC50 in test [7] above 50 µM.

`CC(C)C[C@H](NC(=O)[C@H](C)NC(=O)[C@@H](N)CC(C)C)C(=O)N[C@@H](CCC(=O)O)C(=O)N[C@H](C(=O)N[C@@H](C)C(=O)N[C@@H](CCCNC(=N)N)C(=O)N[C@@H](CCC(N)=O)C(=O)N[C@@H](CCCCN)C(=O)N[C@@H](CCCNC(=N)N)C(=O)O)C(C)C` [Mouse Ins1 C22-31] (H-LALEVARQKR-OH): the IC50 is above 50 µM in [1]; 43 µM in test [2]; 9.14 µM in test [3]; 43600 nM in [4]; 12.6 µM in test [5]; 10.8 µM in test [6]. In [7], this molecule yielded an IC50 of 13 µM.

In the case of `CC(C)C[C@H](NC(=O)[C@H](C)NC(=O)[C@H](CC(C)C)NC(=O)[C@@H](N)[C@@H](C)O)C(=O)N[C@@H](CCC(=O)O)C(=O)N[C@H](C(=O)N[C@@H](C)C(=O)N[C@@H](CCC(N)=O)C(=O)N[C@@H](CCC(N)=O)C(=O)N[C@@H](CCCCN)C(=O)O)C(C)C` [Mouse Ins2 C23-32] (H-TLALEVAQQK-OH), the IC50 in test [1] was 0.833 µM; in test [2], above 50 µM; in [3], above 50 µM; in [4], 856 nM; in [5] it was 7.49 µM; in test [6], above 50 µM. Also, in test [7], the IC50 is above 50 µM.

As for “IGRP 265–273: HLA-A2-binding IGRP epitope recognised in patients (VLFGLGFAI; UniProt Q9NQR9 265-273, looked up, fragment)”, the “Patients showing T cell responses to the peptide (fraction in words)” value in [15] is reported as “one quarter”.
